In ChEMBL document CHEMBL5236609, “Optimization of 1,2,4-Triazole-3-thiones toward Broad-Spectrum Metallo-β-lactamase Inhibitors Showing Potent Synergistic Activity on VIM- and NDM-1-Producing Clinical Isolates” (J Med Chem, 2022):
Calls of active or inactive are those of the source. The rule behind the calls is not given here.

How the values were obtained:
[1] = tested on: Bacteria; assay: Inhibition of bacterial VIM-2 (unknown origin) assessed as Zn(II) content in protein at >5 uM by overnight equilibrium dialysis
Outline: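 VIM-2 or NDM-1 (3 μM final) in 50 mM HEPES pH 7.5 mixed with compound at 0–48 μM. Incubated 1 h on ice, then dialysed overnight at 4 °C against 50 mM HEPES pH 7.5. Zn(II) content measured by atomic absorption at 213.86 nm against a zinc standard curve. Each point averages three samples.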

[2] = tested on: Klebsiella pneumoniae; assay: Antimicrobial activity against blaVIM-1-producing multidrug-resistant Klebsiella pneumoniae 7023 clinical isolate assessed as meropenem MIC using cation-adjusted Mueller-Hinton broth at 16 ug/ml by broth microdilution method (reference value: […] ug/ml); assay type: functional; details: dose 16 µg/ml
Outline: (§1)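 Checkerboard broth microdilution in cation-supplemented Mueller–Hinton broth, inoculum 5×10^4 CFU/well, per CLSI. […] The average fractional inhibitory concentration index was computed from the checkerboard.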

[3] = tested on: Klebsiella pneumoniae; assay: Antimicrobial activity against blaVIM-1-producing multidrug-resistant Klebsiella pneumoniae 7023 clinical isolate assessed as meropenem MIC using cation-adjusted Mueller-Hinton broth at 2 ug/ml by broth microdilution method (reference value: […] ug/ml); assay type: functional; details: dose 2 µg/ml; outline: as §1
[4] = tested on: Klebsiella pneumoniae; assay: Antimicrobial activity against blaVIM-1-producing multidrug-resistant Klebsiella pneumoniae 7023 clinical isolate assessed as meropenem MIC using cation-adjusted Mueller-Hinton broth at 32 ug/ml by broth microdilution method (reference value: […] ug/ml); assay type: functional; details: dose 32 µg/ml; outline: as §1
[5] = tested on: Klebsiella pneumoniae; assay: Antimicrobial activity against blaVIM-4-producing multidrug-resistant Klebsiella pneumoniae VA-416/02 clinical isolate assessed as meropenem MIC using cation-adjusted Mueller-Hinton broth at 16 ug/ml by broth microdilution method (reference value: […] ug/ml); assay type: functional; details: dose 16 µg/ml; outline: as §1
[6] = tested on: Escherichia coli; assay: Antimicrobial activity against blaNDM-1-producing multidrug-resistant Escherichia coli SI-004 clinical isolate assessed as meropenem MIC using cation-adjusted Mueller-Hinton broth at 4 ug/ml by broth microdilution method (reference value: 64 ug/ml); assay type: functional; details: dose 4 µg/ml; outline: as §1
[7] = tested on: Klebsiella pneumoniae; assay: Antimicrobial activity against blaVIM-1-producing multidrug-resistant Klebsiella pneumoniae 7023 clinical isolate assessed as meropenem MIC using cation-adjusted Mueller-Hinton broth at 0.5 ug/ml by broth microdilution method (reference value: […] ug/ml); assay type: functional; details: dose 0.5 µg/ml; outline: as §1
[8] = tested on: Escherichia coli; assay: Antimicrobial activity against blaNDM-1-producing multidrug-resistant Escherichia coli SI-004 clinical isolate assessed as meropenem MIC using cation-adjusted Mueller-Hinton broth at 0.5 ug/ml by broth microdilution method (reference value: 64 ug/ml); assay type: functional; details: dose 0.5 µg/ml; outline: as §1
[9] = tested on: Klebsiella pneumoniae; assay: Antimicrobial activity against blaVIM-4-producing multidrug-resistant Klebsiella pneumoniae VA-416/02 clinical isolate assessed as meropenem MIC using cation-adjusted Mueller-Hinton broth at 0.5 ug/ml by broth microdilution method (reference value: […] ug/ml); assay type: functional; details: dose 0.5 µg/ml; outline: as §1
[10] = tested on: Bacteria; assay: Binding affinity to bacterial VIM-2 (unknown origin) assessed as change in enthalpy by isothermal calorimetric assay
Outline: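 ITC at 25 °C. VIM-2 at 19 μM in 10 mM HEPES-NaOH, 0.15 M NaCl, pH 7.5 with DMSO matched to 1%, titrated with compound at 200 μM: one 0.5 μL injection, then 19 × 2 μL at 150 s intervals. Buffer dilution heats subtracted. Nonlinear fit gives n, Ka and ΔH°; values regarded as apparent.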

[11] = tested on: Klebsiella pneumoniae; assay: Antimicrobial activity against blaVIM-1-producing multidrug-resistant Klebsiella pneumoniae 7023 clinical isolate assessed as meropenem MIC using cation-adjusted Mueller-Hinton broth at 4 ug/ml by broth microdilution method (reference value: […] ug/ml); assay type: functional; details: dose 4 µg/ml; outline: as §1
[12] = tested on: Klebsiella pneumoniae; assay: Antimicrobial activity against blaVIM-1-producing multidrug-resistant Klebsiella pneumoniae 7023 clinical isolate assessed as meropenem MIC using cation-adjusted Mueller-Hinton broth at 8 ug/ml by broth microdilution method (reference value: […] ug/ml); assay type: functional; details: dose 8 µg/ml; outline: as §1
[13] = tested on: Klebsiella pneumoniae; assay: Antimicrobial activity against blaVIM-4-producing multidrug-resistant Klebsiella pneumoniae VA-416/02 clinical isolate assessed as meropenem MIC using cation-adjusted Mueller-Hinton broth at 32 ug/ml by broth microdilution method (reference value: […] ug/ml); assay type: functional; details: dose 32 µg/ml; outline: as §1
[14] = tested on: Escherichia coli; assay: Antimicrobial activity against blaNDM-1-producing multidrug-resistant Escherichia coli SI-004 clinical isolate assessed as meropenem MIC using cation-adjusted Mueller-Hinton broth at 2 ug/ml by broth microdilution method (reference value: 64 ug/ml); assay type: functional; details: dose 2 µg/ml; outline: as §1
[15] = tested on: Klebsiella pneumoniae; assay: Antimicrobial activity against blaVIM-4-producing multidrug-resistant Klebsiella pneumoniae VA-416/02 clinical isolate assessed as meropenem MIC using cation-adjusted Mueller-Hinton broth at 2 ug/ml by broth microdilution method (reference value: […] ug/ml); assay type: functional; details: dose 2 µg/ml; outline: as §1
[16] = tested on: Klebsiella pneumoniae; assay: Antimicrobial activity against blaVIM-4-producing multidrug-resistant Klebsiella pneumoniae VA-416/02 clinical isolate assessed as meropenem MIC using cation-adjusted Mueller-Hinton broth at 8 ug/ml by broth microdilution method (reference value: […] ug/ml); assay type: functional; details: dose 8 µg/ml; outline: as §1
[17] = tested on: Klebsiella pneumoniae; assay: Antimicrobial activity against blaVIM-1-producing multidrug-resistant Klebsiella pneumoniae 7023 clinical isolate assessed as meropenem MIC using cation-adjusted Mueller-Hinton broth at 1 ug/ml by broth microdilution method (reference value: […] ug/ml); assay type: functional; details: dose 1 µg/ml; outline: as §1
[18] = tested on: Escherichia coli; assay: Antimicrobial activity against blaNDM-1-producing multidrug-resistant Escherichia coli SI-004 clinical isolate assessed as meropenem MIC using cation-adjusted Mueller-Hinton broth at 8 ug/ml by broth microdilution method (reference value: 64 ug/ml); assay type: functional; details: dose 8 µg/ml; outline: as §1
[19] = tested on: Klebsiella pneumoniae; assay: Antimicrobial activity against blaVIM-4-producing multidrug-resistant Klebsiella pneumoniae VA-416/02 clinical isolate assessed as meropenem MIC using cation-adjusted Mueller-Hinton broth at 4 ug/ml by broth microdilution method (reference value: […] ug/ml); assay type: functional; details: dose 4 µg/ml; outline: as §1
[20] = tested on: Escherichia coli; assay: Antimicrobial activity against blaNDM-1-producing multidrug-resistant Escherichia coli SI-004 clinical isolate assessed as meropenem MIC using cation-adjusted Mueller-Hinton broth at 32 ug/ml by broth microdilution method (reference value: 64 ug/ml); assay type: functional; details: dose 32 µg/ml; outline: as §1
[21] = tested on: Bacteria; assay: Inhibition of bacterial Metallo-beta-lactamase VIM-1 (unknown origin) at 100 uM relative to control
Outline: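 Reporter-substrate assay with purified MBL (1–70 nM final) in 50 mM HEPES pH 7.5 at 30 °C. […] Inhibitor 0.5–1000 μM final. Ki derived from the v0/vi vs [I] slope assuming competitive inhibition, or from a Dixon plot. Ki given when inhibition >70%, otherwise % inhibition at 100 μM. Triplicate.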

## O=C(O)[C@H](CCCn1c(-c2ccccc2)n[nH]c1=S)N(Cc1ccccn1)Cc1ccccn1
[1]
  inhibition: Active

## O=C(O)[C@H](CCCn1c(-c2ccccc2)n[nH]c1=S)N(Cc1c[nH]cn1)Cc1c[nH]cn1
[2]
  MIC: 0.06 µg/mL
[3]
  MIC: 4 µg/mL
[4]
  MIC: 0.03 µg/mL
[5]
  MIC: 0.06 µg/mL
[6]
  MIC: 32 µg/mL
[7]
  MIC: 16 µg/mL
[8]
  MIC: 64 µg/mL
[9]
  MIC: 16 µg/mL
[10]
  deltaH: -9.8 kcal/mol
[11]
  MIC: 2 µg/mL
[12]
  MIC: 1 µg/mL
[13]
  MIC: 0.03 µg/mL
[14]
  MIC: 64 µg/mL
[15]
  MIC: 4 µg/mL
[16]
  MIC: 1 µg/mL
[17]
  MIC: 8 µg/mL
[18]
  MIC: 32 µg/mL
[19]
  MIC: 2 µg/mL
[20]
  MIC: 0.03 µg/mL
[21]
  inhibition: 57%
